Source: ChEMBL document CHEMBL5584302, “Exploration of Hydrazide-Based HDAC8 PROTACs for the Treatment of Hematological Malignancies and Solid Tumors” (J Med Chem, 2024)
Activity calls are given as the source filed them. The rule behind the calls is not given here.

What was measured:
Jurkat [1] = experiment: Induction of apoptosis in human Jurkat cells assessed as increase in caspase 3/7 activity at 5 uM incubated for 48 hrs; type: functional, cell-based
Jurkat [2] = experiment: Upregulation of Ac-SMC3 level in human Jurkat cells incubated for 6 hrs by Western blot analysis; type: functional, cell-based; conditions: dose <= 1.0 µM
Procedure, shortened: (§1)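 Jurkat cells exposed to the indicated compound concentrations for 6 h. Ac-SMC3 and Ac-HH3 were detected by Western blot with GAPDH as loading control. Bands were quantified by densitometry and normalized to the DMSO-treated group. Data are mean ± SEM of two independent experiments, compared with DMSO by one-way ANOVA.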

Jurkat [3] = experiment: Effect on GSPT1 level in human Jurkat cells at upto 10 uM by Western blot analysis; type: functional, cell-based
Procedure, shortened: (§2)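 Jurkat cells were treated with graded concentrations for 6 h, alongside 10 μM pomalidomide. IKZF1, IKZF3 and GSPT1 were detected by Western blot, with GAPDH as the loading control.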

THP-1 [4] = experiment: Induction of ferroptosis in human THP-1 cells assessed as increase in lipid peroxidation at 0.37 to 10 uM incubated for 24 hrs by BODIPY 581/591 C11 staining based flow cytometry analysis; type: functional, cell-based; conditions: dose 0.37-10 µM
HCT-116 [5] = experiment: Upregulation of Ac-HH3 level in human HCT-116 cells incubated for 6 hrs by Western blot analysis; type: functional, cell-based; conditions: dose 0.004-3.3 µM
Procedure, shortened: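 HCT116 cells were incubated with graded concentrations for 6 h. Ac-HH3 was detected by Western blot with GAPDH as the loading control, then quantified by densitometry and normalized to DMSO-treated cells. Data are mean ± SEM of two independent experiments, compared against DMSO by one-way ANOVA.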

Jurkat [6] = experiment: Induction of cell death in human Jurkat cells at 5 uM measured after 48 hrs in presence of chloroquine by flow cytometry analysis; type: functional, cell-based
Jurkat [7] = experiment: Upregulation of Ac-SMC3 level in human Jurkat cells measured after 6 hrs by Western blot analysis; type: functional, cell-based; conditions: dose 0.0001-1 µM; procedure, shortened: as §1
Jurkat [8] = experiment: Effect on IKZF1 level in human Jurkat cells at upto 10 uM by Western blot analysis; type: functional, cell-based; procedure, shortened: as §2
Jurkat [9] = experiment: Upregulation of Ac-SMC3 level in human Jurkat cells at 1 uM measured after 6 hrs by Western blot analysis; type: functional, cell-based; procedure, shortened: as §1
HCT-116 [10] = experiment: Induction of apoptosis in human HCT-116 cells assessed as increase in caspase 3/7 activity at 5 uM incubated for 48 hrs; type: functional, cell-based
Jurkat [11] = experiment: Induction of apoptosis in human Jurkat cells at 1.1 to 10 uM measured after 24 to 48 hrs by AnnexinV/FITC and PI staining based flow cytometry analysis; type: functional, cell-based; conditions: dose 1.1-10 µM, time 24-48 hrs
Jurkat [12] = experiment: Upregulation of Ac-tubulin level in human Jurkat cells at upto 1 uM measured after 6 hrs by Western blot analysis; type: functional, cell-based
Procedure, shortened: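 Jurkat cells were treated for 6 h at the indicated concentrations. Acetylated tubulin was probed by Western blot, with GAPDH as loading control.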

HCT-116 [13] = experiment: Induction of ferroptosis in human HCT-116 cells assessed as increase in lipid peroxidation at low concentration incubated for 24 hrs by BODIPY 581/591 C11 staining based flow cytometry analysis; type: functional, cell-based; conditions: dose 0.37-10 µM
Jurkat [14] = experiment: cells; conditions: Homo sapiens
HCT-116 [15] = experiment: Induction of apoptosis in human HCT-116 cells assessed as necrotic cells at 1.1 uM measured after 48 hrs by AnnexinV/FITC and PI staining based flow cytometry analysis (reference value: […]); type: functional
HCT-116 [16] = experiment: Induction of apoptosis in human HCT-116 cells measured after 48 hrs by AnnexinV/FITC and PI staining based flow cytometry analysis; type: functional, cell-based; conditions: dose 1.1-10 µM
Jurkat [17] = experiment: Upregulation of AcHH4 level on human Jurkat cells at 0.04 to 10 uM measured after 48 hrs by Western blot analysis; type: functional, cell-based; conditions: dose 0.04-10 µM
HCT-116 [18] = experiment: Induction of cell cycle arrest in human HCT-116 cells assessed as accumulation of cells at G2/M phase measured after 48 hrs by PI staining based flow cytometry analysis; type: functional; conditions: dose 0.13-3.3 µM
HCT-116 [19] = experiment: Induction of apoptosis in human HCT-116 cells assessed as increase in caspase 3/7 activity incubated for 48 hrs; type: functional, cell-based; conditions: dose 12.5-5 µM
HCT-116 [20] = experiment: Upregulation of Ac-HH3 level in human HCT-116 cells at 0.04 to 3.3 uM measured after 24 hrs by Western blot analysis; type: functional, cell-based; conditions: dose 0.04-3.3 µM
Jurkat [21] = experiment: Induction of cell death in human Jurkat cells at 5 uM measured after 48 hrs in presence of Z-VAD-FMK by flow cytometry analysis; type: functional, cell-based
Jurkat [22] = experiment: cells; conditions: Homo sapiens; remark: listed apart in the source
THP-1 [23] = experiment: cells; conditions: Homo sapiens
Jurkat [24] = experiment: cells; conditions: Homo sapiens; remark: listed apart in the source
Jurkat [25] = experiment: Upregulation of Ac-HH3 level in human Jurkat cells at 1 uM measured after 6 hrs by Western blot analysis; type: functional, cell-based; procedure, shortened: as §1
HCT-116 [26] = experiment: Upregulation of Ac-SMC3 level in human HCT-116 cells incubated for 6 hrs by Western blot analysis; type: functional, cell-based; conditions: dose 0.004-3.3 µM
Procedure, shortened: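 HCT116 cells were treated 6 h with the indicated concentrations. Ac-SMC3 was measured by Western blot with GAPDH as loading control, quantified by densitometry and normalized to the DMSO group. Data are mean ± SEM from two independent experiments; one-way ANOVA vs DMSO.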

Jurkat [27] = experiment: cells; conditions: Homo sapiens; remark: listed apart in the source
Jurkat [28] = experiment: Induction of cell death in human Jurkat cells at 5 uM measured after 48 hrs in presence of necrostatin-1 by flow cytometry analysis; type: functional, cell-based
Jurkat [29] = experiment: Induction of apoptosis in human Jurkat cells assessed as increase in caspase 3/7 activity incubated for 48 hrs; type: functional, cell-based; conditions: dose upper 5.0 µM
Jurkat [30] = experiment: Induction of ferroptosis in human Jurkat cells assessed as increase in lipid peroxidation incubated for 24 hrs by BODIPY 581/591 C11 staining based flow cytometry analysis; type: functional, cell-based; conditions: dose 0.37-10 µM
Jurkat [31] = experiment: Effect on IKZF3 level in human Jurkat cells at upto 10 uM by Western blot analysis; type: functional, cell-based; procedure, shortened: as §2
Jurkat [32] = experiment: Upregulation of Ac-HH3 level in human Jurkat cells measured after 24 hrs by Western blot analysis; type: functional, cell-based; conditions: dose <= 10000.0 nM
Procedure, shortened: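 Jurkat cells were incubated 24 h with the indicated concentrations. Ac-HH3 was detected by Western blot against a GAPDH loading control, quantified by densitometry and normalized to DMSO-treated cells. Data are mean ± SEM of two independent experiments; one-way ANOVA vs DMSO.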

Jurkat [33] = experiment: Upregulation of AcHH3 level on human Jurkat cells at 0.04 to 10 uM measured after 48 hrs by Western blot analysis; type: functional, cell-based; conditions: dose 0.04-10 µM
Jurkat [34] = experiment: Upregulation of Ac-HH3 level in human Jurkat cells incubated for 6 hrs by Western blot analysis; type: functional, cell-based; procedure, shortened: as §1
Jurkat [35] = experiment: Induction of ferroptosis in human Jurkat cells assessed as increase in lipid peroxidation incubated for 48 hrs by BODIPY 581/591 C11 staining based flow cytometry analysis; type: functional, cell-based
THP-1 [36] = experiment: Upregulation of Ac-HH3 level in human THP-1 cells at 0.04 to 3.3 uM measured after 24 hrs by Western blot analysis; type: functional, cell-based; conditions: dose 0.04-3.3 µM
Procedure, shortened: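 THP-1 cells were exposed to the compound at the indicated concentrations for 24 h, then immunoblotted for Ac-HH3, Ac-SMC3, Ac-tubulin and HDAC8 with GAPDH as loading control. Band intensities were quantified and normalized to the DMSO-treated group. Data are mean ± SEM of two independent experiments, analysed by one-way ANOVA against DMSO.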

HCT-116 [37] = experiment: cells; conditions: Homo sapiens
Jurkat [38] = experiment: Induction of cell cycle arrest in human Jurkat cells assessed as accumulation of cells at G0/G1 phase measured after 48 hrs by PI staining based flow cytometry analysis; type: functional; conditions: dose 0.13-3.3 µM
Jurkat [39] = experiment: Induction of cell death in human Jurkat cells at 5 uM measured after 48 hrs in presence of ferrostatin-1 by flow cytometry analysis; type: functional, cell-based
A549 = experiment: cells; conditions: Homo sapiens

Structure (SMILES): CCCCCCNNC(=O)c1ccc(CNC(=O)CN2CCC(c3ccc(NC4CCC(=O)NC4=O)cc3)CC2)cc1 (stereo not given)
- Activity (Jurkat [1]): Active
- Activity (Jurkat [2]): Dose-Dependent Effect
- Activity (Jurkat [3]): inactive
- Activity (THP-1 [4]): inactive
- Activity (HCT-116 [5]): Dose-Dependent Effect
- Activity (Jurkat [6]): Active
- Activity (Jurkat [7]): Dose-Dependent Effect
- Activity (Jurkat [8]): inactive
- Activity (Jurkat [9]): Active
- Activity (HCT-116 [10]): Active
- Activity (Jurkat [11]): inactive
- Activity (Jurkat [12]): inactive
- Activity (HCT-116 [13]): Active
- IC50 (Jurkat [14]): 1500 nM
- Activity (HCT-116 [15]): 4.28%
- Activity (HCT-116 [16]): Dose-Dependent Effect
- Activity (Jurkat [17]): Active
- Activity (HCT-116 [18]): Dose-Dependent Effect
- Activity (HCT-116 [19]): Dose-Dependent Effect
- Activity (HCT-116 [20]): Active
- Activity (Jurkat [21]): Active
- IC50 (Jurkat [22]): 2000 nM
- IC50 (THP-1 [23]): > 33300 nM
- IC50 (Jurkat [24]): 2800 nM
- Activity (Jurkat [25]): Active
- Activity (HCT-116 [26]): Dose-Dependent Effect
- IC50 (Jurkat [27]): 2500 nM
- Activity (Jurkat [28]): Active
- Activity (Jurkat [29]): Dose-Dependent Effect
- Activity (Jurkat [30]): Dose-Dependent Effect
- Activity (Jurkat [31]): inactive
- Activity (Jurkat [32]): Dose-Dependent Effect
- Activity (Jurkat [33]): Active
- Activity (Jurkat [34]): Dose-Dependent Effect
- Activity (Jurkat [35]): inactive
- Activity (THP-1 [36]): Active
- IC50 (HCT-116 [37]): 3800 nM
- Activity (Jurkat [38]): Dose-Dependent Effect
- Activity (Jurkat [39]): Active
- IC50 (A549): 17500 nM
